Calls of active or inactive are those of the source. No cut-off for these calls is given here.

These results are taken from ChEMBL document CHEMBL3414537, “Efficient synthesis and biological activity of Psammaplin A and its analogues as antitumor agents” (Eur J Med Chem, 2015).

Series [1] relates to A549. Kind of series: Cytotoxicity against human A549 cells by SRB assay. Format: functional, cell-based. In a few lines:
(§1)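 Cells at 3.5 × 10^4 cells/mL in RPMI 1640 with 10% heat-inactivated FBS were exposed to a range of concentrations for 72 h. They were then TCA-fixed (10%) and stained with sulforhodamine B. Growth is expressed as % of solvent-treated control, and IC50 is obtained by non-linear regression. Means of ≥3 experiments.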
On the technique in general: The SRB assay estimates cell density from bound dye.

Series [2] can be described thus: Cytotoxicity against human HCT116 cells by SRB assay. The series is classed as functional, cell-based. To be noted: HCT-116. In a few lines: as §1
Series [3] has as its system A549. Description: Antiproliferative activity against human A549 cells assessed as shrunken and sharp shape at 0.4 uM after 24 hrs by phase contrast microscopy. Format: functional, cell-based. The procedure, abridged:
(§2)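 A549 cells (RPMI 1640, 10% heat-inactivated FBS, 37 °C, 5% CO2) exposed to 0.2–1.6 µM for 24 h; TSA 0.4 µM run alongside. Cell shape examined by phase-contrast microscopy.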

Series [4] addresses T1, Histone deacetylase (Homo sapiens) (UniProt Q13547+O15379+Q9UBN7+Q92769+Q9UQL6+Q8WUI4+Q9BY41+Q96DB2+P56524+Q9UKV0+Q969S8). Description: Inhibition of HDAC in human A549 cells at 1.6 uM after 24 hrs by fluorescence assay. Format: cell-based.
Series [5] addresses T1, Histone deacetylase (Homo sapiens). Kind of series: Inhibition of HDAC in human A549 cells assessed as increase in acetylated histone 3 expression level at 1.6 uM after 24 hrs by western blotting analysis. The series is classed as cell-based. In a few lines:
(§3)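 After 24 h exposure (0.2–1.6 µM), A549 lysates were prepared in Tris-HCl pH 6.8/4% SDS buffer with protease and phosphatase inhibitors at 4 °C. Equal protein was separated by SDS-PAGE and transferred to PVDF. Membranes were blocked in 5% BSA/TBS-Tween for 2 h, incubated with primary antibody overnight at 4 °C, then HRP secondary for 1 h, with chemiluminescent detection.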
A general note: A western blot detects proteins with antibodies after separation by electrophoresis.

Series [6] deals with A549. Description: Antitumor activity against human A549 cells xenografted in athymic BALB/c nu/nu mouse assessed as reduction in tumor weight at 30 mg/kg, ip administered thrice a week measured after 35 days relative to vehicle-treated control. Format: functional, organism-based. The arrangement: dose 30 mg/kg. In a few lines:
(§4)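 Male BALB/c nu/nu mice (6 weeks) were implanted s.c. in the right flank with 1 × 10^7 A549 cells. Dosing started at tumor volume 50–60 mm3, with 6 mice per group. Treatment was 15 or 30 mg/kg i.p. three times weekly in 0.05% Tween-80/0.9% NaCl, with vehicle and paclitaxel 5 mg/kg controls. Tumor volume was followed to day 35, and end-point tumors were weighed.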

For series [7], the system named is A549. Description: Antiproliferative activity against human A549 cells assessed as shrunken and sharp shape at 1.6 uM after 24 hrs by phase contrast microscopy. The series is classed as functional, cell-based. The procedure, abridged: as §2
Series [8] concerns A549. Kind of series: Antiproliferative activity against human A549 cells assessed as morphological changes after 24 hrs by phase contrast microscopy. The series is classed as functional, cell-based. In a few lines: as §2
The target in series [9] is T1, Histone deacetylase (Homo sapiens). Description: Inhibition of HDAC in human A549 cells after 24 hrs by fluorescence assay. The series is classed as cell-based.
Series [10] shares this target. Kind of series: Inhibition of HDAC in human A549 cells assessed as increase in acetylated histone 3 expression level after 24 hrs by western blotting analysis. Format: cell-based. In a few lines:
as §3

The test system of series [11] is A549. Description: Induction of phosphorylated AKT level in human A549 cells after 24 hrs by Western blotting analysis. The series is classed as cell-based. In a few lines: as §3
Series [12] relates to A549. Kind of series: Induction of phosphorylated ERK level in human A549 cells after 24 hrs by Western blotting analysis. Format: cell-based. The procedure, abridged:
as §3

In series [13] the test system is A549. Description: Antitumor activity against human A549 cells xenografted in athymic BALB/c nu/nu mouse assessed as tumor growth inhibition at 15 mg/kg, ip administered thrice a week measured after 35 days relative to vehicle-treated control. Format: functional. The following applies: 840 h, route intraperitoneal, read-out: TGI. The procedure, abridged: as §4
Background: Xenograft models place foreign cells or tissue in a host animal.

For series [14], the system named is A549. Kind of series: Antitumor activity against human A549 cells xenografted in athymic BALB/c nu/nu mouse assessed as tumor growth inhibition at 30 mg/kg, ip administered thrice a week measured after 35 days relative to vehicle-treated control. The series is classed as functional. To be noted: 840 h, route intraperitoneal, read-out: TGI. In a few lines:
as §4

Series [15] deals with A549. Description: Antitumor activity against human A549 cells xenografted in athymic BALB/c nu/nu mouse assessed as reduction in tumor weight at 15 to 30 mg/kg, ip administered thrice a week measured after 35 days relative to vehicle-treated control. Format: functional, organism-based. The procedure, abridged:
as §4

Series [16] concerns Mus musculus. Description: Toxicity in athymic BALB/c nu/nu mouse xenografted with human A549 cells assessed as change in body weight at 15 to 30 mg/kg, ip administered thrice a week measured after 35 days relative to vehicle-treated control. The series is classed as organism-based. The arrangement: dose 15-30 mg/kg, route intraperitoneal. To be noted: in vivo, 840 h.
Series [17] deals with A549. Description: Antitumor activity against human A549 cells xenografted in athymic BALB/c nu/nu mouse assessed as inhibition of Ki-67 expression in central and edge region of tumor at 15 to 30 mg/kg, ip administered thrice a week measured after 35 days by immunohistochemical analysis relative to vehicle-treated control. Format: functional, organism-based. The procedure, abridged:
(§5)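 In the A549 nude-mouse xenograft (15 or 30 mg/kg i.p. thrice weekly, vehicle control), end-point tumor sections were incubated overnight at 4 °C with Ki-67 antibody. Detection used an HRP polymer system with hematoxylin-eosin counterstain, and sections were imaged by light microscopy.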

For series [18], the system named is A549. Description: Antitumor activity against human A549 cells xenografted in athymic BALB/c nu/nu mouse assessed as change in cell number in central region of tumor at 15 to 30 mg/kg, ip administered thrice a week measured after 35 days by immunohistochemical analysis relative to vehicle-treated control. The series is classed as functional, organism-based. The procedure, abridged: as §5

Series [19] has as its system A549. Kind of series: Antitumor activity against human A549 cells xenografted in athymic BALB/c nu/nu mouse assessed as change in cell number in edge or peripheral region of tumor at 15 to 30 mg/kg, ip administered thrice a week measured after 35 days by immunohistochemical analysis relative to vehicle-treated control. The series is classed as functional, organism-based. In a few lines: as §5

For `CO/N=C(/Cc1ccc(OC)c(Br)c1)C(=O)NCCSSCCNC(=O)/C(Cc1ccc(OC)c(Br)c1)=N\OC`, the IC50 in series [1] is 9.2 µM; in series [2] it was 10.7 µM.

In the case of `CC(/C=C/C(=O)NO)=C\[C@@H](C)C(=O)c1ccc(N(C)C)cc1`, the result in series [3] was Active.

Regarding `O=C(NCCCCCCNC(=O)/C(Cc1ccc(OCc2ccccc2)cc1)=N\O)/C(Cc1ccc(OCc2ccccc2)cc1)=N\O`, the IC50 in series [1] was 20.1 µM; in series [2], greater than 100 µM.

On to `O=C(NCCS)/C(Cc1ccc(OCc2ccccc2)cc1)=N\O`, for which the IC50 turned out to be 40 µM in series [1] and 85.1 µM in series [2].

`O=C(NCCSSCCNC(=O)/C(Cc1ccc(OC2CCCC2)cc1)=N/O)/C(Cc1ccc(OC2CCCC2)cc1)=N\O`: the IC50 stood at 1.4 µM in [1] and 5.34 µM in series [2].

With `O=C(NCCSSCCNC(=O)/C(Cc1ccc([N+](=O)[O-])cc1)=N/O)/C(Cc1ccc([N+](=O)[O-])cc1)=N\O`, the figures for the concentration for half-maximal inhibition (IC50) in series [1] and in series [2] were 2.66 µM and 1.8 µM, respectively.

With `CCCCOc1ccc(C/C(=N/O)C(=O)NCCSSCCNC(=O)/C(Cc2ccc(OCCCC)cc2)=N/O)cc1`, the IC50 in [1] is 41.1 µM; in series [2] it was 23.8 µM.

Take `O=C(NCCSSCCNC(=O)/C(Cc1cc(Cl)cc(Cl)c1Cl)=N/O)/C(Cc1cc(Cl)cc(Cl)c1Cl)=N\O`: the IC50 stood at 5.09 µM in series [1] and 4.23 µM in [2].

On to `CC(C)(C)c1ccc(C/C(=N/O)C(=O)NCCSSCCNC(=O)/C(Cc2ccc(C(C)(C)C)cc2)=N/O)cc1`, for which the IC50 was 1.78 µM in series [1] and 1.67 µM in series [2].

Take `O=C(NCCSSCCNC(=O)/C(Cc1ccc(O)c(Br)c1)=N/O)/C(Cc1ccc(O)c(Br)c1)=N/O` [PSAMMAPLIN A]: the values for the IC50 in series [1] and in [2] were 1.18 µM and 1.62 µM, respectively. For the same compound, the inhibition entry in series [4] and in series [5] was “Active” throughout. The outcome in series [6] was Active.

For `O=C(NCCSSCCNC(=O)/C(Cc1ccc(OCc2ccccc2)cc1)=N/O)/C(Cc1ccc(OCc2ccccc2)cc1)=N\O`, the IC50 in series [1] was determined as 1.12 µM; in [2], 1.57 µM.

As for `COc1ccc(C/C(=N/O)C(=O)NCCSSCCNC(=O)/C(Cc2ccc(OC)cc2)=N/O)cc1`, the IC50 in [1] stood at 2.81 µM; in series [2] it was 4.39 µM.

For `Cc1ccc(C/C(=N/O)C(=O)NCCSSCCNC(=O)/C(Cc2ccc(C)cc2)=N/O)cc1`, the half-inhibitory concentration (IC50) was 6.09 µM in series [1] and 5.63 µM in series [2].

Regarding `O=C(NCCSSCCNC(=O)/C(Cc1ccc(Oc2ccccc2)cc1)=N/O)/C(Cc1ccc(Oc2ccccc2)cc1)=N\O`, the IC50 in series [1] is greater than 100 µM; in series [2], 20.4 µM.

With `O=C(NCCSSCCNC(=O)/C(Cc1cc(Cl)cc(Cl)c1)=N/O)/C(Cc1cc(Cl)cc(Cl)c1)=N\O`, the IC50 in [1] turned out to be 2.28 µM; in series [2] it was 2.1 µM.

Regarding `CCCOc1ccc(C/C(=N/O)C(=O)NCCSSCCNC(=O)/C(Cc2ccc(OCCC)cc2)=N/O)cc1`, the IC50 in series [1] is 13.5 µM; in series [2] it was 15.5 µM.

As for `O=C(NCCSSCCNC(=O)/C(Cc1ccc(F)cc1)=N/O)/C(Cc1ccc(F)cc1)=N\O`, the IC50 turned out to be 3.5 µM in series [1] and 3.78 µM in series [2].

As to `O=C(NCCCl)/C(Cc1ccc(OCc2ccccc2)cc1)=N\O`, the IC50 in [1] and in series [2] was greater than 100 µM in each case.

`O=C(NCCSSCCNC(=O)/C(Cc1ccccc1)=N/O)/C(Cc1ccccc1)=N\O`: the values for the IC50 in series [1] and in series [2] were 6.55 µM and 6.22 µM, respectively.

With `O=C(NCCSSCCNC(=O)/C(Cc1ccc2ccccc2c1)=N/O)/C(Cc1ccc2ccccc2c1)=N\O`, the outcome in [7], in [15] and in series [19] was Active. In addition, the Activity result in [1] is “Dose-dependent effect”; in series [8], “Dose-dependent effect”; in series [11], “Dose-dependent effect”; in [12] it was “Dose-dependent effect”; in [16], “Non-toxic”. Also, the IC50 was 1.2 µM in [1] and 1.3 µM in series [2]. Further, the inhibition entry in [9] and in series [10] was “Dose-dependent effect” each time. Further, the inhibition in vivo at 15 mg/kg in series [13] was 30.4%. Besides, the inhibition in vivo at 30 mg/kg in [14] worked out at 47.6%. Further, the inhibition result in series [17] is “Active”. Moreover, in series [18], the outcome was inactive.

Turning to `O=C(NCCSSCCNC(=O)/C(Cc1ccc(Cl)c(Cl)c1)=N/O)/C(Cc1ccc(Cl)c(Cl)c1)=N\O`, the IC50 stood at 1.6 µM in series [1] and 1.46 µM in [2].

Regarding `CCOc1ccc(C/C(=N/O)C(=O)NCCSSCCNC(=O)/C(Cc2ccc(OCC)cc2)=N/O)cc1`, the IC50 was 1.37 µM in series [1] and 1.61 µM in series [2].

For `O=C(NCCSSCCNC(=O)/C(Cc1ccc(Cl)cc1)=N/O)/C(Cc1ccc(Cl)cc1)=N\O`, the IC50 in [1] stood at 2.58 µM; in series [2], 2.03 µM.

`O=C(NCCSSCCNC(=O)/C(Cc1cccc2ccccc12)=N/O)/C(Cc1cccc2ccccc12)=N\O`: the 50% inhibitory concentration (IC50) in series [1] and in series [2] was greater than 100 µM throughout.

In the case of `O=C(NCCSCCNC(=O)/C(Cc1ccc(OCc2ccccc2)cc1)=N\O)/C(Cc1ccc(OCc2ccccc2)cc1)=N\O`, the values for the IC50 in series [1] and in [2] were 2.5 µM and greater than 100 µM, respectively.

Regarding `O=C(NCCCCl)/C(Cc1ccc(OCc2ccccc2)cc1)=N\O`, the half-maximal inhibitory concentration (IC50) in [1] and in [2] was greater than 100 µM in each case.

On to `O=C(NCCSSCCNC(=O)/C(Cc1c2ccccc2cc2ccccc12)=N\O)/C(Cc1c2ccccc2cc2ccccc12)=N\O`, for which the IC50 in series [1] was determined as 18.5 µM; in [2], 28.4 µM.

On to `CO/N=C(/Cc1ccc(OC)cc1)C(=O)NCCSSCCNC(=O)/C(Cc1ccc(OC)cc1)=N\OC`, for which the IC50 in [1] and in [2] was greater than 100 µM each time.

In the case of `O=C(NCCSSCCNC(=O)/C(Cc1ccc(Br)cc1)=N/O)/C(Cc1ccc(Br)cc1)=N\O`, the values for the IC50 in [1] and in series [2] were 5.89 µM and 7.24 µM, respectively.

For orientation: IC50 means the concentration needed to halve the response being measured. Read a high IC50 as lower potency.
